Ends that are not written are not given here.
Assays:
porcine pepsin = assay: In vitro simulated gastric digestion stability, RP-HPLC; assay type: in vitro ADME; settings: pig, simulated gastric fluid with porcine pepsin, pH 2
Summary of the method: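 Test peptide was digested with […] porcine pepsin at pH 2.0 ([…] KCl-HCl) and an enzyme:substrate ratio of 1:30 (w/w). Digestion ran 2 h at 37℃, shaking at 170 rpm. Enzyme was inactivated in boiling water for 10 min and the digest centrifuged at 6000 × g for 15 min. Peptide before and after digestion was compared by C18 RP-HPLC with water/0.1 % TFA and acetonitrile/0.1 % TFA, 1.0 mL/min, 220 nm detection; triplicate.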

elastase [1] = target: T1, elastase (Sus scrofa, UniProt P00772); assay: Elastase inhibition test; assay type: biochemical
T1 sequence (P00772 27-266): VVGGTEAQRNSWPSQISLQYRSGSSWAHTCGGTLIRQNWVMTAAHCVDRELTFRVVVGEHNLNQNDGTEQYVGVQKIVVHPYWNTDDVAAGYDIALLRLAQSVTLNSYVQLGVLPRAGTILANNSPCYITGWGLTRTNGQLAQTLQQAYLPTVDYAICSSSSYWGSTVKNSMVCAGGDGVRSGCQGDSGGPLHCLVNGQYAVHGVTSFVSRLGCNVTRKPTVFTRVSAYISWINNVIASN
Summary of the method: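 Elastase from the commercial supply; test compound in 50 mM Tris-HCl, pH 8.0. The 1 mM substrate solution and the sample (buffer for the negative control) were mixed and A410 was read. Then 100 mU/mL elastase was added and incubated 5 min at 25℃, stopped with 2 M HCl, and A410 was read again. EGCG reference at 0.5 mg/mL; three independent experiments.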

elastase [2] = target: T1, elastase; settings: bovine elastin peptides; ref Liu, Su, Zhou, Zhang, Zheng, & Zhao, 2018; cited from earlier work

## FFVPF [FFVPF, Phe-Phe-Val-Pro-Phe]
Porcine pepsin
  remaining at 2 h, 1 mg/mL: 87.5 ± 1.24%
Elastase [1]
  IC50: 715 µM

## GLGPGVG
Elastase [2]
  elastase inhibitory activity (in words): weakly active

## GLPY
Elastase [2]
  elastase inhibitory activity (in words): most active

## GPGGVGAL
Elastase [2]
  elastase inhibitory activity (in words): weakly active
